Source: PubChem BioAssay
Only a selection was taken, and hits are over-represented in it overall.
KDM4C inh: inhibitors of GASC-1 (KDM4C) histone demethylase, primary screen, biochemical, single concentration HTS. inhibition, % at 12.5 µM. AID 720574, 2013. Lysine-specific demethylase 4C (Homo sapiens), Q9H3R0. actives 0.15% (n = 96,000). GST-KDM4C 2-372, H3K9me3 peptide, LANCE TR-FRET;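 active means mean replicate inhibition above about 25%, with at least 55% of replicates also reaching it, limit read from the data, passing the limit was not always enough; inconclusive means only one of those two conditions met; inactive means neither condition met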
Target sequence (Q9H3R0 2-372 limits assumed): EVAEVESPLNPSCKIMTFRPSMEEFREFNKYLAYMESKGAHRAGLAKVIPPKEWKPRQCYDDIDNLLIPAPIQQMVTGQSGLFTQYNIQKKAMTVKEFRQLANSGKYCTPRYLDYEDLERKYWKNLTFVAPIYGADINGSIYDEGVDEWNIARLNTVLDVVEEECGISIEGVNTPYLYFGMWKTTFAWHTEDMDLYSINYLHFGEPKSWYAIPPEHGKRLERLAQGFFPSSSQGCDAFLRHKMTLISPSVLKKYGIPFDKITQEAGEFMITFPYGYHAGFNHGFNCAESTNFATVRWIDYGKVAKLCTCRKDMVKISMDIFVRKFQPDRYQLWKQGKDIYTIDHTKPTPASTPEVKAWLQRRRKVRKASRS
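Test system: N-terminal GST-fused human GASC-1 (KDM4C) fragment, residues 2-372; quantity: GASC-1 enzyme at 10 nM final in reaction; dosing: single dose; schedule: 30 min demethylation and 1 h detection at room temperature; signal: LANCE TR-FRET, excitation 340 nm, emissions 618 and 671 nm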
IDH1 R132H inh: inhibitors of IDH1 R132H reductase, primary screen, biochemical, plate reader, single point | Isocitrate dehydrogenase [NADP] cytoplasmic (Homo sapiens), O75874 | diaphorase/resazurin fluorescence, 60 min | inhibition, % at 10 µM | actives 0.18% (n = 70,000) | AID 624101, 2012; in the data active means inhibition above about 34%; inconclusive means no clear call, values can overlap the other calls; inactive means below about 11%;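 further: 0% = DMSO and 100% = no enzyme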
T cruzi growth-1: T. cruzi intracellular proliferation inhibitors, primary screen, cell-based, beta-gal Tulahuen parasites, NIH3T3 host, luminescence. inhibition, % at 8.34 µM. T. cruzi beta-gal in NIH3T3, GalScreen luminescence, 90 h. actives 5.9% (n = 77,000);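 active means mean inhibition above about 93%, with at least 55% of replicates each passing it, limit read from the data, passing the limit was not always enough; inconclusive means only one of those two conditions holds; inactive means neither condition holds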
T cruzi growth-2: T. cruzi intracellular proliferation inhibitors, confirmation, cell-based, NIH3T3 host, beta-gal parasite, luminescence, cherry-pick; actives 72% (n = 5,600); AID 651739, 2012; shares compounds with T cruzi growth-1; T. cruzi beta-gal in NIH3T3, GalScreen luminescence, 90 h; inhibition, % at 8.35 µM;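 active means mean replicate inhibition above about 95% and at least 55% of replicates individually reaching it, limit read from the data; inconclusive means only one of the two criteria is met; inactive means neither criterion is met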
T cruzi growth-3: inhibitors of intracellular T. cruzi replication, confirmation, NIH3T3 host cells, beta-gal parasites, cherry-pick, set 2. shares compounds with T cruzi growth-1. T. cruzi beta-gal in NIH3T3, GalScreen luminescence, 90 h. inhibition, % at 2.09 µM. actives 21% (n = 5,600). AID 651740, 2012;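 active means mean inhibition above about 95%, with at least 55% of replicates also reaching it, limit read from the data; inconclusive means meets just one of the two conditions; inactive means meets neither condition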;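 further: plate controls were neutral control median for no effect and positive control median for full effect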
3T3 cytotox: cytotoxicity in mouse NIH/3T3 fibroblasts, confirmation, cytotoxicity control for T. cruzi proliferation inhibitor project, cell-based, cherry-pick, single point; shares compounds with T cruzi growth-1; NIH/3T3 viability, CellTiter-Glo ATP luminescence, 90 h; cytotoxicity (signal decrease), % at 8.35 µM; actives 14% (n = 5,600); AID 651742, 2012;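 active means mean signal decrease across replicates above about 35% based on untreated-well scatter, with enough replicates individually passing, limit read from the data; inconclusive means no rule stated though some were filed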;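 further: 0% = median of neutral control wells and 100% = median of positive control wells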
3T3 cytotox 2: NIH/3T3 fibroblast cytotoxicity, confirmation, cytotoxicity control, cell-based, cherry-pick, single point, set 2; shares compounds with T cruzi growth-1; NIH/3T3 viability, CellTiter-Glo ATP luminescence, 90 h; inhibition, % at 24.9 µM; actives 56% (n = 5,600); AID 651744, 2012;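 active means mean loss of cell viability signal at or above a set limit, and enough replicates individually reaching it; inconclusive means meets only the mean limit or only the replicate share; inactive means meets neither condition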;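 further: 0% = median of neutral control wells and 100% = median of positive control wells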
An asterisk follows results filed as active; ? = inconclusive; · = no result shown.

SMILES	KDM4C inh	IDH1 R132H inh	T cruzi growth-1	T cruzi growth-2	T cruzi growth-3	3T3 cytotox	3T3 cytotox 2
CC(C)NC(=O)N(C)C[C@@H]1Oc2cc(C#Cc3ccccn3)ccc2S(=O)(=O)N([C@@H](C)CO)C[C@@H]1C	1	-4	?	30	16	-17	-4
Cc1c(C(=O)Nc2ccccc2C(=O)NCc2ccco2)cccc1[N+](=O)[O-]	·	0	·	·	·	·	·
C[C@@H]1CCCCO[C@H](CN(C)S(=O)(=O)c2ccc(F)cc2)[C@H](C)CN([C@H](C)CO)C(=O)c2cc(NS(=O)(=O)c3ccc(F)cc3)ccc2O1	-1	2	115*	106*	?	10	-5
O=C(CCN1C(=O)c2ccccc2C1=O)Nc1ccc(Nc2ccccc2)cc1	·	3	·	·	·	·	·
N#Cc1cccc(-c2ccc3c(c2)[C@H]2[C@H](CCN2S(=O)(=O)c2ccccc2F)[C@@H](CO)N3)c1	-3	·	107*	?	67	30	55*
N#C[C@@H]1[C@@H](c2ccc(-c3cccc(F)c3)cc2)[C@H](CO)N1C(=O)NC1CCCC1	-1	·	97*	105*	95	24	38*
O=S(=O)(c1ccc(F)cc1)N1C[C@H]2[C@@H](c3ccccc31)[C@@H](CO)N2Cc1ccc2c(c1)OCO2	-3	·	80	·	·	·	·
O=C(C[C@@H]1CC[C@H]2[C@@H](COC[C@@H](O)CN2C(=O)Nc2cccc(Cl)c2)O1)N1CCCCC1	-2	·	95*	64	16	-2	15
C[C@@H]1CCCCO[C@@H](CN(C)S(=O)(=O)c2ccc(F)cc2)[C@@H](C)CN([C@@H](C)CO)C(=O)c2cc(NC(=O)Nc3cccc4ccccc34)ccc2O1	0	2	61	·	·	·	·
C[C@@H]1CCCCO[C@@H](CN(C)Cc2ccc3c(c2)OCO3)[C@@H](C)CN([C@@H](C)CO)C(=O)c2cc(NC(=O)Nc3cccc4ccccc34)ccc2O1	-1	1	?	102*	106*	14	21
O=C(Nc1ccccc1F)N1CCCCN2[C@H](CO)[C@@H](c3ccc(C#Cc4cccnc4)cc3)[C@H]2C1	0	·	14	·	·	·	·
Cc1ccc(S(=O)(=O)N(C)C[C@H]2Oc3cc(Br)ccc3S(=O)(=O)N([C@H](C)CO)C[C@H]2C)cc1	1	0	67	·	·	·	·
Cc1ccc(N(C(C)C(=O)Nc2ccc(I)cc2)S(C)(=O)=O)cc1 (stereo not given)	·	0	·	·	·	·	·
Cc1ccc(NC(=O)CCC(=O)c2ccc(Oc3ccccc3)cc2)cc1	·	0	·	·	·	·	·
O=S(=O)(c1ccccc1F)N1CCCCN2[C@@H](CO)[C@@H](c3ccc(-c4ccncc4)cc3)[C@@H]2C1	0	·	?	107*	35	30	27*
O=C(C1CCC1)N1CCCCN2[C@H](CO)[C@@H](c3ccc(C#CC4CCCC4)cc3)[C@@H]2C1	·	·	94	·	·	·	·
CCOC(=O)c1c(NC(=O)c2cc(S(=O)(=O)N3CCOCC3)ccc2OC)sc2c1CCC2	·	0	·	·	·	·	·
O=C(C[C@H]1C[C@@H]2c3cc(NC(=O)C4CCOCC4)ccc3O[C@@H]2[C@@H](CO)O1)NCc1ccc(Oc2ccccc2)cc1	0	0	156*	33	-11	-12	12
C[C@H](CO)N1C[C@H](C)[C@@H](CN(C)Cc2cccnc2)Oc2cc(C#C[C@@H](C)O)ccc2S1(=O)=O	·	·	39	·	·	·	·
C[C@@H]1CN([C@H](C)CO)S(=O)(=O)c2ccc(/C=C/c3ccccc3)cc2O[C@@H]1CN(C)C(=O)c1ccncc1	1	6	13	·	·	·	·
CCCC#Cc1ccc2c(c1)O[C@H](CN(C)Cc1cccnc1)[C@H](C)CN([C@H](C)CO)S2(=O)=O	1	6	115*	106*	74	53*	31*
C[C@@H]1CN([C@H](C)CO)S(=O)(=O)c2ccc(C#CCN(C)C)cc2O[C@@H]1CN(C)Cc1ccccc1	7	0	59	·	·	·	·
COc1cccc(-c2ccc3c(c2)O[C@H](CN(C)C(=O)C2CC2)[C@H](C)CN([C@@H](C)CO)S3(=O)=O)c1	-2	·	102*	82	43	18	68*
C[C@@H]1CN([C@@H](C)CO)S(=O)(=O)c2ccc(-c3ccccc3)cc2O[C@H]1CN(C)C(=O)C1CC1	-1	·	?	78	29	38*	59*
C[C@H](CO)N1C[C@H](C)[C@@H](CN(C)Cc2ccncc2)OCCCC[C@H](C)Oc2ccc(NC(=O)Nc3cccc4ccccc34)cc2C1=O	-2	-8	43	·	·	·	·
SMILES	KDM4C inh	IDH1 R132H inh	T cruzi growth-1	T cruzi growth-2	T cruzi growth-3	3T3 cytotox	3T3 cytotox 2
C[C@H]1CN([C@@H](C)CO)C(=O)c2c(c3ccccc3n2C)-c2ccccc2CO[C@H]1CN(C)S(=O)(=O)c1cn(C)cn1	0	-2	101*	16	7	2	22
Cc1cc(Br)c(NC(=O)CSc2nnc(N)s2)cc1C	·	0	·	·	·	·	·
C[C@@H]1CN([C@@H](C)CO)C(=O)c2cc(C#CC3CCCCC3)cnc2O[C@@H]1CN(C)S(=O)(=O)c1cccc(F)c1	-2	0	·	·	·	·	·
O=C(NO)c1cccc(C(=O)N/N=C/c2ccc(B(O)O)cc2)c1	·	0	·	·	·	·	·
C[C@@H]1CCCCO[C@@H](CN(C)Cc2ccc(C(F)(F)F)cc2)[C@H](C)CN([C@@H](C)CO)C(=O)c2cc(NC(=O)C3CCCCC3)ccc2O1	-1	2	114*	102*	112*	10	15
COc1cc(/C(C)=C/C(C)O)oc(=O)c1C (stereo not given)	·	1	·	·	·	·	·
CS(=O)(=O)N1CCCCN2[C@@H](CO)[C@@H](c3ccc(-c4cccc(C#N)c4)cc3)[C@@H]2C1	0	·	-8	·	·	·	·
Cc1ccc(S(=O)(=O)Nc2ccc3c(c2)C(=O)N([C@@H](C)CO)C[C@@H](C)[C@@H](CN(C)C(=O)Nc2ccc(F)cc2)OCCCC[C@H](C)O3)cc1	0	1	-2	·	·	·	·
O=C(NCCc1c[nH]c2ccccc12)NC12CC3CC(CC(C3)C1)C2	·	0	·	·	·	·	·
C/C=C/c1cnc2c(c1)C(=O)N([C@@H](C)CO)C[C@H](C)[C@H](CN(C)Cc1ccc(F)cc1)O2	5	0	114*	75	18	23	48*
